Screening results: PubChem, Sanford-Burnham Center for Chemical Genomics
Scp-1 inhibitor – Scp-1 phosphatase inhibitors, primary screen, biochemical, colorimetric, uHTS; inhibition, % at 20 µM; Recombinant Scp1, phosphopeptide, malachite green phosphate absorbance; AID 493091, 2011; actives 0.88% (n = 340,000);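 active means inhibition above about 50% at 20 µM, limit read from the data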
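Incubation: 45 min enzyme reaction at room temperature / System: truncated SCP-1 phosphatase (76-261aa) / Reagent: Phospho 17-mer peptide substrate / Buffer or medium: Acidic Tris acetate buffer with magnesium and detergent / Signal: absorbance at 630 nm / Doses: one concentration, 20 µM, with 1.0% DMSO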
LMPTP block – LMPTP phosphatase inhibitors, primary screen, biochemical, fluorescence intensity, uHTS; recombinant LMPTP-A, OMFP fluorogenic substrate; inhibition, % at 20 µM; actives 0.22% (n = 360,000); AID 651560, 2012;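 active means compounds that cut the enzyme signal by at least half of the control window in the single-dose screen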
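Test system – LMPTP-A enzyme · Amount – LMPTP-A at 0.625 nM final in the reaction · Buffer or medium – Bis-Tris pH 6.0, DTT, detergent · Reagent – OMFP 400 µM · Doses – single 20 µM dose · Schedule – reaction 50 min, room temperature, dark · Detection – fluorescence intensity of OMFP turnover product · Evaluation – percent inhibition versus substrate-only and uninhibited controls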
DNMT1 inh – human DNMT1 methyltransferase inhibitors, primary screen, biochemical, molecular beacon, fluorescence, HinP1I cleavage, uHTS; inhibition (reported as % activation of signal), % at 10 µM; actives 0.83% (n = 360,000); in the data active means inhibition above about 50%
CSN inh – inhibitors of CSN-mediated cullin deneddylation, primary screen, biochemical, fluorescence polarization, uHTS | COP9 signalosome complex subunit 5 (Homo sapiens), Q92905 | Purified CSN, SCF-Nedd8-OG deneddylation | inhibition, % at 12.5 µM | actives 0.38% (n = 360,000) | AID 651999, 2013;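 active means pattern-corrected inhibition above about 35%, with an unprinted fluorescence ratio check between 0.5 and 1.5, limit read from the data, passing the limit was not always enough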
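test system = HEK293T-derived human Csn5 enzyme | amount = 0.24 nM Csn5 enzyme, final concentration | medium = Tris/NaCl/DTT buffer, pH 7.5 | schedule = 90 min reaction at room temperature | signal = FP | evaluation = inhibition of Csn5 cleavage, % | compound dosing = single dose of 12.5 µM compound with 0.25% DMSO | probe or stimulus = 10 nM SCFSkp2-Nedd8OG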
SUMO1 PPI mod – modulators of SUMO1 protein-protein interactions, primary screen, biochemical, uHTS | Small ubiquitin-related modifier 1 (Homo sapiens), P63165 | SUMO1 binding to a labelled peptide, TR-FRET, 1 h | inhibition, % at 20 µM | actives 0.33% (n = 360,000) | AID 602429, 2012; in the data active means inhibition above about 37%
STEP block – STEP phosphatase inhibitors, primary screen, biochemical, fluorescence intensity, uHTS. recombinant STEP, OMFP fluorogenic substrate. inhibition, % at 20 µM. actives 0.25% (n = 360,000). AID 588621, 2011;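 active means inhibition at 20 µM, scaled per plate between control wells, above about 37%, limit read from the data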
Target sequence (P54829 whole entry, looked up): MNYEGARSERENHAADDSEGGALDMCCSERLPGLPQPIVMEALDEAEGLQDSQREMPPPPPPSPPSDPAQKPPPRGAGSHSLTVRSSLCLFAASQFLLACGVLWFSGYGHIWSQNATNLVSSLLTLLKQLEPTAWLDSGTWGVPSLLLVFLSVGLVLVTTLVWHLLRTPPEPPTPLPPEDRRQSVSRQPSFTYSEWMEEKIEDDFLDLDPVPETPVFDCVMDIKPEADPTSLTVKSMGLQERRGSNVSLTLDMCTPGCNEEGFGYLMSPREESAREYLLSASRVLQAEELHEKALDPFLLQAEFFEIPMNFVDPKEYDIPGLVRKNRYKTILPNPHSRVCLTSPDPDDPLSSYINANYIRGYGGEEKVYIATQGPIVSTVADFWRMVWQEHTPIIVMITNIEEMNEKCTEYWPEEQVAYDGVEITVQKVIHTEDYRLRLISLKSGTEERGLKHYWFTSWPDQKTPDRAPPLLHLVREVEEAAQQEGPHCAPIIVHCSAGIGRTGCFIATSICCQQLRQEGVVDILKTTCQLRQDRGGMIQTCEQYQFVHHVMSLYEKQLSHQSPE
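System: STEP phosphatase, cell-free reaction; Buffer or medium: Bis-Tris pH 6.0 buffer with DTT, detergent; Incubation: 20 min at room temperature, dark; Measured by: fluorescence, 480/540 nm.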
Numbers stand for hits; i = inactive; nt = no result shown. The list is not random: actives were taken first. Their share in the collection is about 2%.

SMILES | Scp-1 inhibitor | LMPTP block | DNMT1 inh | CSN inh | SUMO1 PPI mod | STEP block
CCCNC(=O)COc1coc(CN2CCN(c3ccc(F)cc3)CC2)cc1=O | i | i | i | i | i | i
COc1ccc(NS(=O)(=O)c2cccc(C(=O)NN=Cc3ccc(O)c(OC)c3)c2)cc1 | i | i | i | i | 63.4 | i
O=C(Nn1c(-c2ccccc2)nc2ccccc2c1=O)c1cccs1 | i | i | i | i | i | i
COc1cccc(CNS(=O)(=O)c2ccc3c(c2)N(C(C)=O)CCO3)c1 | i | i | i | i | i | 42
COc1ccccc1NC(=O)c1cc(=O)[nH]c2ccccc12 | i | i | i | i | i | i
CCc1ccc(/C=C2/SC(=S)N(CCC(=O)Nc3ccc(C(=O)O)cc3)C2=O)cc1 | nt | 62 | i | i | 85 | i
CCC(/C=C1\Oc2ccc(OC)cc2N1C)=C\c1sc2ccccc2[n+]1CCCS(=O)(=O)[O-] | i | i | i | 73 | i | i
CCOc1ccc(-c2nnc(-c3snc(-c4ccc(F)cc4)c3N=CN(C)C)o2)cc1 | i | i | i | i | 47 | i
CCCCCCNC(=O)N[C@@H](C(=O)NCCC[C@H]1CN2C(=NC[C@@H]2Cc2ccccc2)N1CCc1cccc(OC)c1)C(C)C | 92 | nt | nt | nt | nt | nt
O=C(NCCNC(=O)c1ccc(Br)o1)c1cccnc1 | i | i | i | i | i | i
O=C(CSc1nnc(CNC(=O)c2ccccc2)o1)NCc1ccco1 | i | i | i | i | i | i
COc1cc2c(C#N)c(N3CCOCC3)nc(N)c2c(N)n1 | i | i | i | i | i | i
CCOC(=O)COc1nc(C)c(Br)c(OC)n1 | i | i | i | i | 61 | i
N#CC1=C(N)OC2=C(C(=O)CC(c3ccccc3)C2)C1c1ccoc1 (stereo not drawn) | i | i | i | i | i | i
COc1ccc(CC2(CO)CCN(S(=O)(=O)c3c(C)nn(C)c3Cl)CC2)cc1 | i | i | i | i | i | i
Oc1c(CN2CCOCC2)cc(CN2CCOCC2)c(O)c1O | i | i | 58 | i | i | i
Cc1ccccc1Nc1cc2ccccc2c(=O)[nH]1 | i | i | 84 | i | i | i
CC(C)[C@H]1CN=C2N(C[C@H](C)NC(=O)CCC3CCCCC3)[C@H](Cc3ccc(O)cc3)CN21 | i | i | i | 74 | 53 | i
CC(C)Cc1cc(CN2CCC(CO)(Cc3cccc(C(F)(F)F)c3)CC2)[nH]n1 | i | i | i | i | i | i
CCc1ccc(NC(=O)CSc2nc(C)cs2)cc1 | nt | i | i | i | i | i
O=C(ONc1ccc(N=NC(=O)c2ccccc2O)cc1)c1ccccc1 | 91 | i | i | i | i | i
CCNC(=S)Nc1ccccc1-c1ccccc1 | i | i | i | i | i | i
CCOc1ccccc1NC(=S)N(CCCN1CCOCC1)Cc1cn(C)c2ccccc12 | i | i | i | i | i | i
COc1cc(NC(=O)CSCC(=O)Nc2cccc(C(F)(F)F)c2)c(Cl)cc1Cl | i | i | i | i | 44 | i
